Assay results collected from several papers.
Each line is one published result; the experiments were not run side by side.
Target: Serine/threonine-protein kinase PknB (pknB, Mycobacterium tuberculosis, UniProt P9WI81)

SMILES	assay	setting	remaining binding
Cc1nn(C)cc1-c1nc2c(N3CCN(Cc4ccc(Cl)cc4)CC3)c(Cl)cnc2[nH]1	binding, competition with immobilised ligand	1 µM	56%
O=C(Nc1cccnn1)N1CCC(=Cc2cccc(Oc3ccc(C(F)(F)F)cn3)c2)CC1	cell-free assay, competition with immobilised ligand	1 µM	95%
c1cnn2ncc(-c3ccnc(N4CCC45COC5)n3)c2c1	binding	1 µM	79%
O=C(NCC1CCOCC1)c1n[nH]cc1NC(=O)c1c(F)cccc1F	binding, competition with immobilised ligand	1 µM	99%
COc1cc(-c2cn(C3CCc4c(F)cccc4N(CC(F)(F)F)C3=O)nn2)ccc1-n1cnc(C)c1 (stereo not drawn)	cell-free assay, competition with immobilised ligand	1 µM	82%
CN(c1nccc(-c2cnn3ncccc23)n1)C1CC1	binding	1 µM	100%
CN(C)CC#Cc1ccc(OCCCc2sc(N3CCc4cccc(C(=O)Nc5nc6ccccc6s5)c4C3)nc2C(=O)O)c(F)c1	cell-free assay, competition with immobilised ligand	1 µM	100%
C=CC(=O)N1CCC(C(=O)NCC(=O)N2CCN(c3nc(-c4cnc(N)nc4C(F)F)nc(N4CCOCC4)n3)CC2)CC1	binding, competition with immobilised ligand	1 µM	67%
N[C@H]1CCN(c2nccc(-c3cnn4ncccc34)n2)C1	binding	1 µM	98%
COc1cnc(Nc2cccc(S(N)(=O)=O)c2)nc1N1CCN(c2ccccc2)C(=O)C1	binding, competition with immobilised ligand	1 µM	86%
Cc1c(NC(=O)c2cc(C(N)=O)nc3cc(F)ccc23)c(C(F)(F)F)nn1Cc1ccc(C#N)cc1	cell-free assay, competition with immobilised ligand	1 µM	78%
CN(C)c1ncc(F)c(-c2cnn3ncccc23)n1	binding	1 µM	87%
FC(F)(F)Oc1cccc(-c2cnc3ccc(-c4ccncc4)nn23)c1	cell-free assay, competition with immobilised ligand	5 µM	31%
O=C(NCCCC1CCCCC1)c1ccc(CNC(=O)c2cnn(-c3ccccc3)c2C(F)(F)F)cc1	cell-free assay, competition with immobilised ligand	0.1 µM	100%
CNC(=O)[C@@H]1CC[C@@H](n2c(-c3ccc4cnccc4c3)nc3ccc(C(=O)NCc4cccc(C(N)=O)c4)cc32)C1	binding, competition with immobilised ligand	1 µM	96%
